# C2C12 statin: suppression of simvastatin myotoxicity | C2C12 myotubes + simvastatin, ATP luminescence, 48 h; scaled: DMSO 0, geranylgeraniol control 100 | rescue of ATP level, % at 7.49 µM | 330,000 compounds, 0.78% hits;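 active = mean ATP rescue above about 67%, or every replicate alone reaching that limit, limit read from the data, passing the limit was not always enough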;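 note: myotubes were challenged with 10 µM simvastatin during compound exposure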
# ASAP1 GAP inh: ASAP1 ArfGAP inhibition. Q9ULH1. inhibition, % at 16.5 µM. 360,000 compounds, 0.19% hits. ASAP1-stimulated ARF1 GTP hydrolysis, GDP FP detection; in the data active = inhibition above about 25%;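 note: 0% = vehicle with enzyme and substrate and 100% = no enzyme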
# ARFGAP1 inh: inhibitors of rat ARFGAP1; Arfgap1-stimulated ARF1 GTP hydrolysis, GDP FP detection; 360,000 compounds, 0.26% hits; inhibition, % at 16.5 µM;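 active = inhibition above a per-plate limit, mean inhibition of low control wells plus 3 SD, cut at about 25% in these data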;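 note: 0% = DMSO wells with enzyme and 100% = wells lacking Arfgap1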
# Target sequence (Q62848 1-136 limits assumed): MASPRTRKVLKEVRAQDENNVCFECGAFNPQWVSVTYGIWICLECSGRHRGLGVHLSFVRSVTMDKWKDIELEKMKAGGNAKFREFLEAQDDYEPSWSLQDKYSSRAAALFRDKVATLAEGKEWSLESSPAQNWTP
#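 Material – truncated rat Arfgap1 GAP domain · Buffer or medium – HEPES-based buffer, pH 7.5 · Reagent – human ARF1(Δ1-17)-GTP substrate · Dosing – 16.5 µM single point, 1.26% DMSO · Schedule – GTP hydrolysis reaction 2 h at 25 °C · Technique – GDP detection by fluorescence polarization · Benchmarks – No-Arfgap1 wells (100%) versus DMSO full-reaction wells (0%) · Repeats – single replicate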
# Mot1-301 SUMO: inhibitors of SUMOylation pathway: yeast Mot1-301 growth rescue; AID 2716; growth rescue, % at 18.8 µM; 320,000 compounds, 1% hits; S. cerevisiae Mot1-301 growth rescue, ATP luminescence, 38.5C; percent above DMSO median, 100 means doubled;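 active = every valid replicate shows activation above 250% relative to neutral control wells; inactive = the rest, any valid replicate at or below 250%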;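 note: OY570 slx delta 5 strain wells were the positive control but not used for scaling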
# A3G deaminase: inhibitors of human APOBEC3G DNA deaminase | Q9HC16 | recombinant A3G, ssDNA deamination FAM/TAMRA fluorescence | inhibition, % at 20 µM | 330,000 compounds, 0.28% hits | AID 493012;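 active = inhibition of at least 40% at 20 µM, with no more than 30% in the related APOBEC3A deaminase screen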;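 note: plate controls were DMSO wells with A3G for no effect and wells lacking A3G enzyme for full effect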
# A3A deaminase: inhibitors of human APOBEC3A DNA deaminase; P31941; AID 493011; recombinant A3A, FAM/TAMRA ssDNA deamination fluorescence; 330,000 compounds, 0.41% hits; inhibition, % at 20 µM;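 active = at least 40% inhibition at 20 µM here, with at most 30% in a related deaminase screen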;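 note: plate controls were A3A with DMSO for no effect and wells lacking A3A enzyme for full effect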
# Target sequence (P31941 whole entry, looked up): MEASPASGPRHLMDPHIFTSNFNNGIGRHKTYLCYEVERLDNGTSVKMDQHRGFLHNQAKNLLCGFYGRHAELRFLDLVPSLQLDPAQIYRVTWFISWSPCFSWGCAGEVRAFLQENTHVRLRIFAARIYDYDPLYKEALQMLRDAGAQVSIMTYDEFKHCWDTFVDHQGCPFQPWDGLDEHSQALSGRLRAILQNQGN
# Starred values were filed as active, the others as inactive; · = no result shown; + = active, no number. A selection: hits, their analogues and other compounds. The true share with any hit is near 2.1%.
SMILES,C2C12 statin,ASAP1 GAP inh,ARFGAP1 inh,Mot1-301 SUMO,A3G deaminase,A3A deaminase
COc1ccc(S(=O)(=O)Nc2ccc3c(c2)C(=O)N([C@H](C)CO)C[C@H](C)[C@@H](CN(C)C(=O)Nc2c(C)noc2C)O3)cc1,126*,-7,-3,-10,-7,-4
CO[C@H]1CN(C)C(=O)c2cc(NS(C)(=O)=O)ccc2OC[C@H](C)N(S(C)(=O)=O)C[C@@H]1C,-9,·,·,·,·,·
COc1ccc(Br)cc1/C=C/c1ccc2cccc(O)c2n1,68*,11,15,3,-3,-1
CCOC(=O)/C(=N\Nc1cccc(C(F)(F)F)c1)N1CCOCC1,·,4,14,266*,9,6
COc1ccc(N2C(=O)c3ccccc3S2(=O)=O)cc1,7,2,-9,1,-1,3
CCN1[C@@H]2Cn3c(ccc(-c4ccccc4OC)c3=O)[C@H]1[C@@H](C(=O)N1CCOCC1)[C@@H]2CO,-4,·,·,·,·,·
FC(F)(F)c1cccc(-c2nnc(-c3ccccc3)c(N3CCOCC3)n2)c1,134*,-18,-3,-6,-3,3
CCOc1ccc(/C=N/n2c(C)nnc2C)cc1OC,·,-2,4,15,-2,0
C[C@@H]1CN([C@@H](C)CO)S(=O)(=O)c2ccc(C#CC3CC3)cc2O[C@@H]1CN(C)Cc1ccncc1,-6,·,·,·,·,·
C[C@H](O)C(=O)C1=Nc2c(nc(N)[nH]c2=O)NC1,-2,-4,-8,-4,3,-4
COCC(=O)Nc1ccc2c(c1)[C@H]1C[C@@H](CC(=O)NCCN3CCCCC3)O[C@H](CO)[C@H]1O2,-2,·,·,·,·,·
C[C@@H]1CCCCO[C@@H](CN(C)C(=O)Nc2cccc3ccccc23)[C@H](C)CN([C@@H](C)CO)C(=O)c2cc(NS(=O)(=O)c3ccc(Cl)cc3)ccc2O1,137*,·,·,·,·,·
COCC(=O)N(C[C@H]1N[C@H](CO)[C@@H]1c1ccc(-c2cccnc2)cc1)C(C)C,-10,·,·,·,·,·
C[C@@H]1CN([C@@H](C)CO)C(=O)c2cccc(NS(=O)(=O)c3ccc(Cl)cc3)c2O[C@H]1CN(C)C(=O)NC1CCCCC1,-14,·,·,·,·,·
COc1ccc(CN2C[C@H](C)[C@H](OC)CN(C)C(=O)c3cc(NC(=O)c4nc5ccccc5s4)ccc3OC[C@@H]2C)cc1,16,·,·,·,·,·
CC(=O)N1CCc2c(sc(NC(=O)c3ccc([N+](=O)[O-])o3)c2C(N)=O)C1,-1,-5,27*,·,·,·
O=C(O)c1cc(S(=O)(=O)Nc2cccc3ccccc23)c(Cl)cc1Cl,75*,5,10,99,-3,0
S=C1NC2(CCCC2)N=C1c1ccccc1,·,-7,15,490*,-6,-2
CC(C)(CSc1ncccn1)NS(=O)(=O)c1ccccc1,120*,-9,6,2,-1,2
COC(=O)C1=C(C)N(Cc2cccc(C(F)(F)F)c2)C(=NCc2ccccc2C(F)(F)F)NC1c1cccc(C(F)(F)F)c1 (stereo not given),·,-6,20,·,·,·
CC(C#N)(Nc1ccc(Cl)cc1)c1cccnc1 (stereo not given),·,6,-2,306*,1,1
CC(C)(C)OC(=O)N[C@@H](Cc1ccccc1)C(=O)NCC1CCC(C(=O)N[C@@H](CC(=O)O)C(=O)O)CC1 (stereo not given in full),-8,2,-4,288,-8,-4
NC(=O)NC(=O)CSc1nc(-c2ccccc2)c(-c2ccccc2)n1CC1CCCO1 (stereo not given),139*,8,-5,·,2,2
C[C@H]1CN([C@@H](C)CO)S(=O)(=O)c2ccc(-c3ccccc3)cc2O[C@@H]1CN(C)C,-6,·,·,·,·,·
C[C@@H]1CN([C@H](C)CO)C(=O)c2cc(NC(=O)Cc3cn(C)c4ccccc34)ccc2O[C@H]1CN(C)Cc1ccc(-c2ccccc2)cc1,68*,·,·,·,·,·
CC(O)CCC(=O)NNC(=S)Nc1ccccc1 (stereo not given),10,-1,-3,15,-9,-3
CC1=CC(C)(C)Nc2ccc(C)cc21,6,9,5,-23,-7,-4
COC(=O)c1cc(NC(=O)CC2SC(=Nc3ccccc3)N(CCc3c[nH]c4ccccc34)C2=O)cc(C(=O)OC)c1 (stereo not given),-13,28*,16,-3,-3,3
